The target in experiment [1] is thrombin. Conditions: cited from earlier work.
The target of experiment [2] is T1, human α-thrombin (Homo sapiens, UniProt P00734). Kind of experiment: PABA fluorescence titration of SOS binding to human thrombin. Conditions: for ΔG° / ΔFMAX / Kd: pH 7.4, 25 °C; for ΔFMAX: PABA fluorescence λEM 370 nm; for Kd: read-out: KD,OBS.
Experiment [3] has as its target T1, human α-thrombin. It counts as biochemical. The method, boiled down:
(§1)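 Purified α-thrombin with the test compound in 20 mM phosphate or Tris, pH 7.4, 150 mM NaCl, 0.1 mM EDTA or CaCl₂, 0.1% PEG 8000. Cuvette format: 5 nM enzyme, 50 μM Spectrozyme TH, room temperature. Plate format: 12.5 nM enzyme, 10 min preincubation at 25 °C. Initial A405 rate taken as activity relative to a no-compound control. A logistic fit gave IC50, Hill slope and maximal inhibition (from Y0, YM).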

Experiment [4] relates to thrombin. Particulars: cited from earlier work. The source holds these as a separate data set.
Experiment [5] has as its target HT cleavage of human fibrinogen (Homo sapiens, UniProt P00734). The experiment in a line: Turbidimetric assay of thrombin cleavage of fibrinogen. Particulars: 0.7 - 1.8 mM SOS, turbidity at 600 nm. It counts as biochemical.
The target in a further experiment is BT (bovine thrombin) (Bos taurus, UniProt P00735). It counts as biochemical. Particulars: not shown. In short, it runs like this: as §1
[6] abbreviates: pH 7.4, I = 0.15, 25 °C, Spectrozyme TH.

The structures appear in SMILES notation. Several values for one entry are separate records, joined by “and”; a condition that tells them apart may be missing. Equal values may be shown once. Read-outs that look alike come from different tables or passages of the source.

By Kd is commonly meant the concentration at which binding is half-saturated. As to `N=C(N)c1ccc(N)cc1` [PABA, p-aminobenzamidine], at thrombin [1], the Kd was 60 to 80 µM.
Broadly, the Hill slope is the slope factor of the fitted curve. For orientation: IC50 means the concentration at which inhibition is half-maximal. A higher IC50 goes with weaker potency. Turning to `O=S(=O)(O)OC[C@H]1O[C@@](COS(=O)(=O)O)(O[C@H]2O[C@H](COS(=O)(=O)O)[C@@H](OS(=O)(=O)O)[C@H](OS(=O)(=O)O)[C@H]2OS(=O)(=O)O)[C@@H](OS(=O)(=O)O)[C@@H]1OS(=O)(=O)O` [SOS, Sucrose octasulfate], the “contribution due to non-ionic forces” value on human α-thrombin [2] is reported as 2.4 kcal/mol. The “maximal decrease in fluorescence at 370 nm” value at human α-thrombin [2] (20 mM sodium phosphate, pH 7.4, 50 mM NaCl) is “approximately 5%”. Further, the results for the “ΔG°” value at human α-thrombin [2] (50 mM NaCl), at human α-thrombin [2] (150 mM NaCl) and at human α-thrombin [2] (250 mM NaCl) were 7.9 ± 0.1 kcal/mol, 6.4 ± 0.2 kcal/mol and 5.2 ± 0.2 kcal/mol, respectively. Moreover, the ΔFMAX on human α-thrombin [2] (50 mM NaCl) is reported as −4.8±0.1%; at human α-thrombin [2] (150 mM NaCl), −6.4±0.3%; on human α-thrombin [2] (250 mM NaCl), −9.2±0.6%. For the same compound, on human α-thrombin [2] (SOS - HT vs heparin - HT), the “non-ionic contribution relative to heparin - HT complex” value is listed as “approximately 12.5 fold”. In addition, the “slope of logKD,OBS vs log[Na+]” value at human α-thrombin [2] (pH 7.4) is listed as 3.8 ± 0.5. The “contribution of non-ionic forces, share of total binding energy” value on human α-thrombin [2] (pH 7.4, I 0.15) was “approximately 35%”. Also, the ionic binding energy at human α-thrombin [2] (pH 7.4, I = 0.15, 25 °C) worked out at 4.5 kcal/mol. In addition, the Kd is ~1.4 µM and 1.4 µM at human α-thrombin [2] (50 mM NaCl, I = 0.085); 22 ± 4 µM at human α-thrombin [2] (150 mM NaCl); 149 ± 25 µM at human α-thrombin [2] (250 mM NaCl). Further, the “maximal inhibition of Spectrozyme TH hydrolysis” value is 13.5 ± 0.2% at human α-thrombin [3] (HT, from Y0 and YM of equation 3); 20 ± 2.0% at BT (bovine thrombin). On human α-thrombin [3] (setting [6]), the Hill slope was found to be 1.5 ± 0.5. Also, the IC50 at human α-thrombin [3] (setting [6]) was 4.5 ± 1.1 µM. Moreover, the “inhibition of thrombin hydrolysis of CBS31.39” value with thrombin [4] is given as at most 10%. Further, the “effect on fibrinogen cleavage profile” value in experiment [5] is on record as “gradual increase in the lag time of cleavage”.
